Measured values from ChEMBL document CHEMBL5357042, “Discovery of imidazo[1,2-b]pyridazine-containing TAK1 kinase inhibitors with excellent activities against multiple myeloma” (RSC Med Chem, 2024).
pIC50: −log10 of the molar value. Activity calls are given as the source filed them. The rule behind the calls is not given here.

What was measured:
MPC-11 [1] = test: Cytotoxicity against mouse MPC-11 cells assessed as reduction in cell viability at 200 nM incubated for 72 hrs by CellTiter-Blue assay; assay type: functional
Summary of the method: (§1)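 H929 (RPMI, 10% heat-inactivated FBS) or MPC-11 (DMEM, 10% FBS) cells, under 10 passages, 37 °C, 5% CO₂; 4–5 × 10³ cells/well seeded, 24 h, then compound at various concentrations for 72 h. CellTiter-Blue added for 3 h, fluorescence ex/em 560/590 nm. Normalized to DMSO-treated cells; triplicate, mean and standard deviation.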

MPC-11 [2] = test: Cytotoxicity against mouse MPC-11 cells assessed as reduction in cell viability at 0.2 to 1 uM to incubated for 72 hrs by CellTiter-Blue assay; assay type: functional, cell-based; settings: dose 0.2-1 µM; summary of the method: as §1
[3] = biological target: T1, Mitogen-activated protein kinase kinase kinase 7 (Homo sapiens) (UniProt O43318); test: Inhibition of TAK1 (unknown origin) at 100 nM by ADP-Glo kinase assay
T1 sequence (whole entry): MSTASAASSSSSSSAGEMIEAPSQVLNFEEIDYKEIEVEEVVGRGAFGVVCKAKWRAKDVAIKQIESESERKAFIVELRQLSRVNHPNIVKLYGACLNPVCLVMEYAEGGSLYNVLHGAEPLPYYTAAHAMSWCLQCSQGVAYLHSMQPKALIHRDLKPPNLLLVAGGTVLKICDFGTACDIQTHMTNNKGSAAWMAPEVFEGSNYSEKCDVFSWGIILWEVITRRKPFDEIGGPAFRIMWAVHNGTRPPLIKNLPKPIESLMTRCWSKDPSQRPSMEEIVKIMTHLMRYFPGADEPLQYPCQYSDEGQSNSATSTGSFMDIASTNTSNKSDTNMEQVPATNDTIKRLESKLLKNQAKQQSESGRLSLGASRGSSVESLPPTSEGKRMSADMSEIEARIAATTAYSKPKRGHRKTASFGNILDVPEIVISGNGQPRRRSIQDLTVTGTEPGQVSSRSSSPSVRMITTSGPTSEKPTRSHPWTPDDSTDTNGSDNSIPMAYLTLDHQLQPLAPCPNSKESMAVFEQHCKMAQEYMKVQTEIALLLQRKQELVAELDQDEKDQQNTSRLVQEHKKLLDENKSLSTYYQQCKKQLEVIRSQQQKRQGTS

[4] = biological target: T1, Mitogen-activated protein kinase kinase kinase 7 (Homo sapiens); test: Inhibition of TAK1 (unknown origin) at 500 nM by ADP-Glo kinase assay
[5] = biological target: T1, Mitogen-activated protein kinase kinase kinase 7 (Homo sapiens); test: Inhibition of TAK1 (unknown origin) at 20 nM by ADP-Glo kinase assay
MPC-11 [6] = test: Cytotoxicity against mouse MPC-11 cells assessed as reduction in cell viability incubated for 72 hrs by CellTiter-Blue assay; assay type: functional; summary of the method: as §1
[7] = biological target: Mitogen-activated protein kinase kinase kinase 7 (Homo sapiens, UniProt O43318); test: Inhibition of human TAK1 using casein as substrate in presence of [gamma-33P]-ATP by radiometric hotspot kinase assay
NCI-H929 = test: Cytotoxicity against human NCI-H929 cells assessed as reduction in cell viability incubated for 72 hrs by CellTiter-Blue assay; assay type: functional; summary of the method: as §1
[8] = biological target: Mitogen-activated protein kinase kinase kinase 7 (Mus musculus) (UniProt Q62073); test: Inhibition of TAK1 in mouse MPC-11 cells assessed as reduction in TAK1 phosphorylation at Ser412 residue at 0.1 to 0.5 uM incubated for 48 hrs by Western blot analysis; assay type: cell-based; settings: dose 0.1-0.5 µM
Mitogen-activated protein kinase kinase kinase 7 (Mus musculus), sequence (Q62073 whole entry): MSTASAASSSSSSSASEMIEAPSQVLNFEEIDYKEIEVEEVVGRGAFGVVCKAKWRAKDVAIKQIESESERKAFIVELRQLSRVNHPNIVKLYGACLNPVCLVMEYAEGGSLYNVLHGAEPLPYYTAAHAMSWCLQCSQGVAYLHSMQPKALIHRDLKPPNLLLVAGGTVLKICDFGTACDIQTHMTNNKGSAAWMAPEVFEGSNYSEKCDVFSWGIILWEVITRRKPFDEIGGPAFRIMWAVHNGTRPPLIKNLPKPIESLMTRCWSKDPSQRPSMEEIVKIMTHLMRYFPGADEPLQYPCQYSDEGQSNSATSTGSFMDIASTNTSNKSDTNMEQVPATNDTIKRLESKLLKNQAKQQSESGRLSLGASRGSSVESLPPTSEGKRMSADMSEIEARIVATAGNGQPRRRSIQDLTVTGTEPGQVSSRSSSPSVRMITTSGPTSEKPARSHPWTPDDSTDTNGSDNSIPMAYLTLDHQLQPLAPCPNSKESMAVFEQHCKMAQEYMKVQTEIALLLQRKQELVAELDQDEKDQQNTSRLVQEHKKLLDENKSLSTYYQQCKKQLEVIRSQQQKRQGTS
Summary of the method: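 MPC-11 cells (0.5–1 × 10⁶/well) seeded, treated after 24 h for 48 h; DMSO control. BCA protein quantitation, 10% SDS-PAGE, PVDF; pTAK1, TAK1, β-actin antibodies overnight 4 °C, HRP secondaries 2 h 24 °C, chemiluminescence. Bands quantified relative to actin; duplicates, mean and standard deviation.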

Compound	inhibition [3]	inhibition [4]	also measured
Cc1n[nH]c2ccc(-c3cnc4ccc(N5CCO[C@H](C)C5)nn34)cc12	> 50%	> 50%	inhibition at 0.2 µM (MPC-11 [1]): ~50%; Activity (MPC-11 [2]): Active; inhibition [5]: > 50%
CCCn1/c(=N/C(=O)c2cccc(C(N)=O)c2)[nH]c2ccccc21			GI50 (MPC-11 [6]): 8500 nM; pIC50 [7]: 6.73; GI50 (NCI-H929): 51000 nM
Cc1n[nH]c2ccc(-c3cnc4ccc(N5C[C@@H](C)O[C@H](C)C5)nn34)cc12	> 50%	> 50%	Activity (MPC-11 [2]): Active; inhibition [5]: > 50%
COCCN1CCN(c2ccc3ncc(-c4ccc5[nH]nc(C)c5c4)n3n2)CC1	46%	> 50%	
Cc1n[nH]c2ccc(-c3cnc4ccc(N5CC6CCC(C5)O6)nn34)cc12	> 50%	> 50%	GI50 (MPC-11 [6]): 131 nM; Activity (MPC-11 [2]): Active; GI50 (NCI-H929): 33 nM; inhibition [5]: > 50%
CCc1n[nH]c2ccc(-c3cnc4ccc(N5C[C@@H](C)O[C@@H](C)C5)nn34)cc12	> 50%	100%	GI50 (MPC-11 [6]): 94 nM; GI50 (NCI-H929): 30 nM; inhibition [5]: > 50%
Cc1n[nH]c2ccc(-c3cnc4ccc(N5CCOC(C)(C)C5)nn34)cc12	> 50%	100%	GI50 (MPC-11 [6]): 126 nM; Activity (MPC-11 [2]): Active; GI50 (NCI-H929): 24 nM; inhibition [5]: > 50%
Cc1n[nH]c2ccc(-c3cnc4ccc(N5CCO[C@@H](C)C5)nn34)cc12	> 50%	100%	inhibition (MPC-11 [1]): inactive; Activity (MPC-11 [2]): inactive; inhibition [5]: > 50%
Cc1n[nH]c2ccc(-c3cnc4ccc(N5C[C@H]6C[C@@H]5CO6)nn34)cc12	> 50%	> 50%	GI50 (MPC-11 [6]): 155 nM; Activity (MPC-11 [2]): Active; GI50 (NCI-H929): 71 nM; inhibition [5]: > 50%
C[C@@H]1CN(c2ccc3ncc(-c4cccc5[nH]ncc45)n3n2)C[C@H](C)O1		< 50%	
Cc1n[nH]c2ccc(-c3cnc4ccc(N5C[C@@H]6C[C@H]5CO6)nn34)cc12	> 50%	> 50%	GI50 (MPC-11 [6]): 101 nM; Activity (MPC-11 [2]): Active; GI50 (NCI-H929): 45 nM; inhibition [5]: > 50%
C[C@@H]1CN(c2ccc3ncc(-c4ccc(OC(F)(F)F)cc4)n3n2)C[C@H](C)O1		< 50%	
C[C@@H]1CN(c2ccc3ncc(-c4ccc(C(F)(F)F)cc4)n3n2)C[C@H](C)O1		< 50%	
Cc1n[nH]c2ccc(-c3cnc4ccc(N5CCOCC5)nn34)cc12	91%	> 50%	
C[C@@H]1CN(c2ccc3ncc(-c4ccc(CC#N)cc4)n3n2)C[C@H](C)O1		< 50%	
Cc1n[nH]c2ccc(-c3cnc4cccnn34)cc12	26%		
Cc1nc2ccc(N3C[C@@H](C)O[C@@H](C)C3)nn2c1-c1ccc2[nH]nc(C)c2c1		< 50%	

More lines, main results first:

inhibition [3]	inhibition [4]	Compound	also measured
< 50%	74%	C[C@@H]1CN(c2ccc3ncc(-c4ccc(C(N)=O)cc4)n3n2)C[C@H](C)O1	
	< 50%	C[C@@H]1CN(c2ccc3ncc(-c4ccc5c(cnn5C)c4)n3n2)C[C@H](C)O1	
> 50%	> 50%	C[C@@H]1CN(c2ccc3ncc(-c4ccc5cn[nH]c5c4)n3n2)C[C@H](C)O1	
	< 50%	C[C@@H]1CN(c2ccc3ncc(-c4cccc(C#N)c4)n3n2)C[C@H](C)O1	
	< 50%	C[C@@H]1CN(c2ccc3ncc(-c4ccc(S(N)(=O)=O)cc4)n3n2)C[C@H](C)O1	
	< 50%	C[C@@H]1CN(c2ccc3ncc(-c4ccc(F)c(C#N)c4)n3n2)C[C@H](C)O1	
	< 50%	C[C@@H]1CN(c2ccc3ncc(-c4ccncc4)n3n2)C[C@H](C)O1	
	< 50%	C[C@@H]1CN(c2ccc3ncc(-c4cccnc4)n3n2)C[C@H](C)O1	
	< 50%	C[C@@H]1CN(c2ccc3ncc(-c4ccccc4)n3n2)C[C@H](C)O1	
	< 50%	C[C@@H]1CN(c2ccc3ncc(-c4cccc(S(C)(=O)=O)c4)n3n2)C[C@H](C)O1	
> 50%	> 50%	C[C@@H]1CN(c2ccc3ncc(-c4ccc5cnn(C)c5c4)n3n2)C[C@H](C)O1	
	< 50%	C[C@@H]1CN(c2ccc3ncc(-c4ccc(C#N)cc4)n3n2)C[C@H](C)O1	
95%	100%	Cc1n[nH]c2ccc(-c3cnc4ccc(N5C[C@@H](C)O[C@@H](C)C5)nn34)cc12	inhibition [8]: Active; GI50 (MPC-11 [6]): 72 nM; GI50 (NCI-H929): 87 nM; inhibition [5]: > 50%
	< 50%	C[C@@H]1CN(c2ccc3ncc(-c4ccc(F)cc4)n3n2)C[C@H](C)O1	
	< 50%	CNC(=O)c1ccc(-c2cnc3ccc(N4C[C@@H](C)O[C@@H](C)C4)nn23)cc1	
	< 50%	C[C@@H]1CN(c2ccc3ncc(-c4ccc5c(c4)CC(=O)N5)n3n2)C[C@H](C)O1	
	< 50%	C[C@@H]1CN(c2ccc3ncc(-c4ccc(Cl)cc4)n3n2)C[C@H](C)O1	
> 50%	> 50%	C[C@@H]1CN(c2ccc3ncc(-c4ccc5[nH]ncc5c4)n3n2)C[C@H](C)O1	
